The text below walks through data of ChEMBL document CHEMBL4627366, “Structure-based drug design of 1,3,5-triazine and pyrimidine derivatives as novel FGFR3 inhibitors with high selectivity over VEGFR2” (Bioorg Med Chem, 2020).

Assay [1] concerns the target Vascular endothelial growth factor receptor 2 (Homo sapiens, UniProt P35968). Briefly: Inhibition of N-terminal GST-tagged human VEGFR2 cytoplasmic domain (790-1356 end amino acid residue) expressed in baculovirus expression system preincubated for 30 to 120 mins followed by incubation with substrate and ATP for 30 mins by off-chip mobility shift assay. The gist of the method: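 Recombinant VEGFR2 kinase preincubated with compound for 30 or 120 min at RT. Substrate plus ATP (75 µmol/L) added, 30 min at RT, then stopped with termination buffer and read by off-chip mobility shift. No-ATP wells set as 100% inhibition, DMSO wells as 0%. IC50 from Sigmoid-Emax nonlinear regression per experiment.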

Assay [2] deals with Fibroblast growth factor receptor 4 (Homo sapiens, UniProt P22455). Kind of assay: Inhibition of N-terminal GST-tagged human FGFR4 cytoplasmic domain (460-802 end amino acids residues) expressed in baculovirus expression system preincubated for 30 to 120 mins followed by incubation with substrate and ATP for 30 mins by off-chip mobility shift assay.
Assay [3] can be described thus: Antiproliferative activity against human UM-UC-14 cells harboring FGFR3 S249C mutation assessed as inhibition of cell growth incubated for 5 days by CellTier-Glo luminescent assay. Particulars: UMUC14, 120 h.
Assay [4] addresses Fibroblast growth factor receptor 1 (Homo sapiens, UniProt P11362). Briefly: Inhibition of N-terminal GST-tagged human FGFR1 cytoplasmic domain (398-822 end amino acids residues) expressed in baculovirus expression system preincubated for 30 to 120 mins followed by incubation with substrate and ATP for 30 mins by off-chip mobility shift assay.
Assay [5] has as its target Fibroblast growth factor receptor 2 (Homo sapiens, UniProt P21802). Briefly: Inhibition of N-terminal GST-tagged human FGFR2 cytoplasmic domain (399-821 end amino acids residues) expressed in baculovirus expression system preincubated for 30 to 120 mins followed by incubation with substrate and ATP for 30 mins by off-chip mobility shift assay.
Assay [6] concerns the target Fibroblast growth factor receptor 3 (Homo sapiens, UniProt P22607). Briefly: Inhibition of N-terminal GST-tagged human FGFR3 cytoplasmic domain (436-806 end amino acids residues) expressed in baculovirus expression system preincubated for 30 to 120 mins followed by incubation with substrate and ATP for 30 mins by off-chip mobility shift assay.

Vascular endothelial growth factor receptor 2, sequence (P35968 whole entry, the tested form may be a part): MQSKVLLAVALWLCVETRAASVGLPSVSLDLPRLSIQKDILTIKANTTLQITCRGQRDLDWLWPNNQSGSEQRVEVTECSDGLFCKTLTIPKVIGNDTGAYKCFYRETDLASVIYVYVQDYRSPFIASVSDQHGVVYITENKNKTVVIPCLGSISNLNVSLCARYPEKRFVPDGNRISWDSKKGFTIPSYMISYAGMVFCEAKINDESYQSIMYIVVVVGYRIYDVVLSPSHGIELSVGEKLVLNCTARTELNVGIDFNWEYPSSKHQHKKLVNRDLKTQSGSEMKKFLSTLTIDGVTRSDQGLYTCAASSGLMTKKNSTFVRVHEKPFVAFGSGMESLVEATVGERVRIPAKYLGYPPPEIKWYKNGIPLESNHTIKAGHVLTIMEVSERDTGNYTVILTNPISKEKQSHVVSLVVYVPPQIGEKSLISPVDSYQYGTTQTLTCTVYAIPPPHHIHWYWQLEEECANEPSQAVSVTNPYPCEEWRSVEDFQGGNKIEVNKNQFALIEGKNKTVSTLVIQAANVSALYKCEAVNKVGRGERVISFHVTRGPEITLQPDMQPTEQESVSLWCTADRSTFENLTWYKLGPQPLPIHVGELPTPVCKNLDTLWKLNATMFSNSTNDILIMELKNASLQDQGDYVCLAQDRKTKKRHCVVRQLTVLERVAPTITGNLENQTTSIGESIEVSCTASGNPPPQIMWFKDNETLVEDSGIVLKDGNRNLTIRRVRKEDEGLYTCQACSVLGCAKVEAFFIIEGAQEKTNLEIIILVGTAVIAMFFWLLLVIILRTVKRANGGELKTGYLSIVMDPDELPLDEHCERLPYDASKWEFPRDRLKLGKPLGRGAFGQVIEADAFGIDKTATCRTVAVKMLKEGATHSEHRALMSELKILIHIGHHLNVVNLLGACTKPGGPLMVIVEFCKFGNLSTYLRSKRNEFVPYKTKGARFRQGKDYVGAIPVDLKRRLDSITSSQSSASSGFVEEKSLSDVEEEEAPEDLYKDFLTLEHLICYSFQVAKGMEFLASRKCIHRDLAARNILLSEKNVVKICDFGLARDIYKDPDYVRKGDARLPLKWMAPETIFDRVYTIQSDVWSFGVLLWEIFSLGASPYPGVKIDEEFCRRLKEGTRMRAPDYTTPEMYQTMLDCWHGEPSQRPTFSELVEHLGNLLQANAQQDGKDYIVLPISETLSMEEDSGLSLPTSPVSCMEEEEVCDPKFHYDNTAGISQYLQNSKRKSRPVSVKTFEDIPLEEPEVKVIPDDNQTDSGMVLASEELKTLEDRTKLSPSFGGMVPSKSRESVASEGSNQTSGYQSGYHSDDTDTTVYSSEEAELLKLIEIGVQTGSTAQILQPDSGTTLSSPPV
Fibroblast growth factor receptor 2, sequence (P21802 whole entry, the tested form may be a part): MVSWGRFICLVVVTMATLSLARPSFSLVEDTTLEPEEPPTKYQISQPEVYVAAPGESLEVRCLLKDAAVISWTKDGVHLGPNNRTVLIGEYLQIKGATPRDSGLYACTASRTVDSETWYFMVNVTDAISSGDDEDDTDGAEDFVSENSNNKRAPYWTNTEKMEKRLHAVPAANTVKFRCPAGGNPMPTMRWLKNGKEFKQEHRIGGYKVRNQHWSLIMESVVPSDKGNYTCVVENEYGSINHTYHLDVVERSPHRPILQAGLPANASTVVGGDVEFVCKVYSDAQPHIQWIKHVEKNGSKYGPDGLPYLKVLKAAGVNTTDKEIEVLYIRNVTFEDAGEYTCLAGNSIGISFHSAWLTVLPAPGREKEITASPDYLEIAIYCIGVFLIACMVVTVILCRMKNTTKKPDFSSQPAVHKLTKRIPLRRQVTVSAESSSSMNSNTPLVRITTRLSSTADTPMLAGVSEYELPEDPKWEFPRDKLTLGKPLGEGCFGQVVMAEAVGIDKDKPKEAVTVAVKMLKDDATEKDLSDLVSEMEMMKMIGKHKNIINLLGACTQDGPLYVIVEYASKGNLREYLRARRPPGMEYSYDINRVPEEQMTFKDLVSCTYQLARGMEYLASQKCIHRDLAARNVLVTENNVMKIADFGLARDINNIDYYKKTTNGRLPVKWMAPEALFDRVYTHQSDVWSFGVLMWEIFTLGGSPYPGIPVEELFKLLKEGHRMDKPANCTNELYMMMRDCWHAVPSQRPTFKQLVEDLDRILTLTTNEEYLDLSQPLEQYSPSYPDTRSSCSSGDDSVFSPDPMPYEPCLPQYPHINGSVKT
Fibroblast growth factor receptor 1, sequence (P11362 whole entry, the tested form may be a part): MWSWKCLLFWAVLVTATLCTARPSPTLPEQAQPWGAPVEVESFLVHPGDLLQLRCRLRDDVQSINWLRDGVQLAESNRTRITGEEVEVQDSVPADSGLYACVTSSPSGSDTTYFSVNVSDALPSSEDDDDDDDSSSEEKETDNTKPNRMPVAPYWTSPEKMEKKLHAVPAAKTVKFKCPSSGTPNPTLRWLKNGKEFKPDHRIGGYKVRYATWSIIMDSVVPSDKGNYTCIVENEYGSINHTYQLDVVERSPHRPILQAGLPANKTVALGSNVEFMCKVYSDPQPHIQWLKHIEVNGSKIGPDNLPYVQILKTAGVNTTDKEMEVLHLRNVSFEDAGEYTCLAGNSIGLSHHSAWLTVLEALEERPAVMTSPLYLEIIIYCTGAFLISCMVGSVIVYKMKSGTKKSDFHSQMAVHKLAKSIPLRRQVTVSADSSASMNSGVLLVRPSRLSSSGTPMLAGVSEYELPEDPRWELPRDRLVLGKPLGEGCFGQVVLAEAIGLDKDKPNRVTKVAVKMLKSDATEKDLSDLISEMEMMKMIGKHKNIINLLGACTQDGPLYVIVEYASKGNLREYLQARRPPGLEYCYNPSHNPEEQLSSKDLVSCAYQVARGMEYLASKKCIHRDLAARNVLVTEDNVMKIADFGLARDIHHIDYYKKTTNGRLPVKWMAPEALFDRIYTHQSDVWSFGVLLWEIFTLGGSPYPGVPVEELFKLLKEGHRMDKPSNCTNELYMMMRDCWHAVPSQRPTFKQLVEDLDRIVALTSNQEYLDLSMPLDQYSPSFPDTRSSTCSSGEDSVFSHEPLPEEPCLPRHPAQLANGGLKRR
Fibroblast growth factor receptor 4, sequence (P22455 whole entry, the tested form may be a part): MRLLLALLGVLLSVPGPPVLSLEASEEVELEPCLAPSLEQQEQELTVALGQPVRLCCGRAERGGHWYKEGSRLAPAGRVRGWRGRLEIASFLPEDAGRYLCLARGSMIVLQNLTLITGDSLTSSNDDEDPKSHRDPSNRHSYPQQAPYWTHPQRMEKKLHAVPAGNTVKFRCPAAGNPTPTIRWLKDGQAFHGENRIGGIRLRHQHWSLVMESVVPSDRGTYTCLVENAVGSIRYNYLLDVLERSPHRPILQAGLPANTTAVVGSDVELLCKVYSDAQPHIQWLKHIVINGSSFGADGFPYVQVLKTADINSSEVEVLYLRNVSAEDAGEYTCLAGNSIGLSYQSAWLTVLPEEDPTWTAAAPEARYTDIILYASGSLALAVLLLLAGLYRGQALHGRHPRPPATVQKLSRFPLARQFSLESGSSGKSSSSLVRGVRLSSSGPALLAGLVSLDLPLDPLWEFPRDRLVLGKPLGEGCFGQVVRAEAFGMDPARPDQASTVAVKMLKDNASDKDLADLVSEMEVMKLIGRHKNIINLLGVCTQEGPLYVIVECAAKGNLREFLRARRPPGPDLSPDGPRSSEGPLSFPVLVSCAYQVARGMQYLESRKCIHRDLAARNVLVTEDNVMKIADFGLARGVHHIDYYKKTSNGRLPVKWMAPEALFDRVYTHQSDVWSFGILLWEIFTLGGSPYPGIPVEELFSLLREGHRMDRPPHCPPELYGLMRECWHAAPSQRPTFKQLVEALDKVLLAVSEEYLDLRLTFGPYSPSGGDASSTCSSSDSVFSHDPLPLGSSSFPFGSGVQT
Fibroblast growth factor receptor 3, sequence (P22607 whole entry, the tested form may be a part): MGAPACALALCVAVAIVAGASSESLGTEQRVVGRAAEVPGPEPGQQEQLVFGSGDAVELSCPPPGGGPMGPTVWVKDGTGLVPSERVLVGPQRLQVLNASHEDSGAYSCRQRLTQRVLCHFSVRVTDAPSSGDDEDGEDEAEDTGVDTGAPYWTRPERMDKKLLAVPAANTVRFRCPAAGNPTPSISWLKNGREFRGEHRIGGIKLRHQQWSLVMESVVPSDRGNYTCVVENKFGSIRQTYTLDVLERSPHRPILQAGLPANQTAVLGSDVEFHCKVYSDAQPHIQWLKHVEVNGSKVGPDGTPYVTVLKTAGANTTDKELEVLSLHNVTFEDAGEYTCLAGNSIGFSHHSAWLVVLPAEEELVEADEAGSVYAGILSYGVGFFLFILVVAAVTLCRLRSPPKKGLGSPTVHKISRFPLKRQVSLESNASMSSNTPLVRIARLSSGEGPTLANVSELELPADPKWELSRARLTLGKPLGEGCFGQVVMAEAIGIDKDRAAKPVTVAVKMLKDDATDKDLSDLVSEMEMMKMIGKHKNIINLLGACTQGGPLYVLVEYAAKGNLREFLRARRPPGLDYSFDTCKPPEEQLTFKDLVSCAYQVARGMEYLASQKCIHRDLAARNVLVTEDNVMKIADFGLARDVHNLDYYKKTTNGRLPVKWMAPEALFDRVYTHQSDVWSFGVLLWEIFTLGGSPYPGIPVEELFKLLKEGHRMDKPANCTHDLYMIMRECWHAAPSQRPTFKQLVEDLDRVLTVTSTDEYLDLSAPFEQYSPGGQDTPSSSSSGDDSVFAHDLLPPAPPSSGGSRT

`CCNS(=O)(=O)c1ccccc1Nc1nc(Nc2ccc(N3CCC(N4CCN(C)CC4)CC3)c(OC)c2)ncc1CCc1cc(OC)cc(OC)c1`: the half-maximal inhibitory concentration (IC50) in assay [1] was determined as 292 nM.
On the same count and under the same terms, in the case of `CCNS(=O)(=O)c1ccccc1Nc1nc(Nc2ccc(N3CCC(N4CCN(C)CC4)CC3)c(OC)c2)ncc1-c1cc(OC)cc(OC)c1` it was 38 nM; in that of `CCNS(=O)(=O)c1ccccc1Nc1nc(Nc2ccc(N3CCC(N4CCN(C)CC4)CC3)c(OC)c2)ncc1NC(=O)c1nc(OC)cc(OC)n1`, 131 nM.
The same measure, in the same setting: in the case of `CCNS(=O)(=O)c1ccccc1Nc1nc(Nc2ccc(N3CCC(N4CCN(C)CC4)CC3)c(OC)c2)ncc1NC(=O)c1cccc(OC)c1OC` it was 461 nM.
On the same count and under the same terms, in the case of `CCNS(=O)(=O)c1ccccc1Nc1ncnc(Nc2ccc(N3CCN(C)CC3)c(OC)c2)n1` it was 341 nM; in that of `CCNS(=O)(=O)c1ccccc1Nc1ncnc(Nc2ccc(N3CCN(C)CC3)c(OCCN3CCN(C)CC3)c2)n1`, 341 nM.
With `CCNS(=O)(=O)c1ccccc1Nc1ncnc(Nc2ccc(N3CCN(C)CC3)c(OCCCN3CCOCC3)c2)n1`, the IC50 in assay [1] was found to be 736 nM.
On the same count and under the same terms, in the case of `CCNS(=O)(=O)c1ccccc1Nc1nc(Nc2ccc(N3CCC(N4CCN(C)CC4)CC3)c(OC)c2)ncc1NC(=O)c1cc(C)cc(C)c1` it was 554 nM; in that of `CCNS(=O)(=O)c1ccccc1Nc1ncnc(Nc2ccc(N3CCN(C)CC3)c(OCCOCCOC)c2)n1`, 550 nM.
On the same count and under the same terms, the value for `CCNS(=O)(=O)c1ccccc1Nc1ncnc(Nc2ccc(N3CCC(N4CCN(C)CC4)CC3)c(OC)c2)n1` was 266 nM.
In the case of `CCNS(=O)(=O)c1ccccc1Nc1nc(Nc2ccc(N3CCC(N4CCN(C)CC4)CC3)c(OC)c2)ncc1NC(=O)c1cc(OC)cc(OC)c1`, the IC50 was over 1000 nM in assay [1]; 74 nM in assay [2]; 84 nM in assay [3]; 2.1 nM in assay [4]; 3.1 nM in assay [5].
Consider `CCNS(=O)(=O)c1ccccc1Nc1nc(Nc2ccc(N3CCC(N4CCN(C)CC4)CC3)c(OC)c2)ncc1NC(=O)c1cc(OC)nc(OC)n1`, for which the IC50 in assay [1] is 227 nM.
The same measure, in the same setting: the value for `CCNS(=O)(=O)c1ccccc1Nc1ncnc(Nc2ccc(N3CCN(C)CC3)c(OCC(=O)O)c2)n1` was 120 nM; that for `CCNS(=O)(=O)c1ccccc1Nc1ncnc(Nc2ccc(N3CCN(C)CC3)c(OCC(=O)OCC)c2)n1` was 316 nM.
The same measure, in the same setting: the value for `CCNS(=O)(=O)c1ccccc1Nc1ncnc(Nc2ccc(N3CCN(C)CC3)c(OCCOC)c2)n1` was 310 nM; that for `CCNS(=O)(=O)c1ccccc1Nc1ncnc(Nc2ccc(N3CCN(C)CC3)c(OCCN3CCOCC3)c2)n1` was 570 nM.
Regarding `CCNS(=O)(=O)c1ccccc1Nc1nc(Nc2ccc(N3CCC(N4CCN(C)CC4)CC3)c(OC)c2)ncc1Cc1cc(OC)cc(OC)c1`, the IC50 in assay [1] and in assay [6] was over 1000 nM throughout.
Turning to `CCNS(=O)(=O)c1ccccc1Nc1nc(Nc2ccc(N3CCC(N4CCN(C)CC4)CC3)c(OC)c2)ncc1NC(=O)c1cc(OC)ccc1OC`, the IC50 in assay [1] was found to be 435 nM.
Same read-out and setting: in the case of `CCNS(=O)(=O)c1ccccc1Nc1nc(Nc2ccc(N3CCC(N4CCN(C)CC4)CC3)c(OC)c2)ncc1NC(=O)c1cc(O)cc(O)c1` it was 715 nM.
